“And” between values parts separate entries of the source, which are not always exact repeats. Identical values can stand only once.
Key:
Format in all cases: functional
[1] = tested on: Plasmodium berghei; assay: Antimalarial activity in Plasmodium berghei infected mice (Mus musculus) after subcutaneous 640 mg/kg dose
Procedure, shortened: (§1)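 Normal drug-sensitive P. berghei strain in mice. Compound dissolved or suspended in sesame or peanut oil, given parenterally as a single subcutaneous dose 72 h postinfection.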

[2] = tested on: Plasmodium berghei; assay: Antimalarial activity in Plasmodium berghei infected mice (Mus musculus) after 20 mg/kg subcutaneous dose
Procedure, shortened: (§2)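 […] in mice infected with a normal drug-sensitive P. berghei strain. Compound dissolved or suspended in sesame or peanut oil, given as a single subcutaneous dose 72 h postinfection.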

[3] = tested on: Plasmodium berghei; assay: Antimalarial activity Plasmodium berghei infected mice (Mus musculus) after 640 mg/kg subcutaneous dose; procedure, shortened: as §2
[4] = tested on: Plasmodium berghei; assay: (§3) Antimalarial activity in Plasmodium berghei infected mice (Mus musculus) after 40 mg/kg subcutaneous dose; procedure, shortened: as §2
[5] = tested on: Plasmodium berghei; assay: Antimalarial activity in Plasmodium berghei infected mice (Mus musculus) after 160 mg/kg subcutaneous dose; procedure, shortened: as §2
[6] = tested on: Plasmodium berghei; assay: Antimalarial activity in Plasmodium berghei infected mice (Mus musculus) after subcutaneous 160 mg/kg dose; procedure, shortened: as §1
[7] = tested on: Plasmodium berghei; assay: (§4) Antimalarial activity in Plasmodium berghei infected mice (Mus musculus) after 80 mg/kg subcutaneous dose; procedure, shortened: as §2
[8] = tested on: Plasmodium berghei; assay: Antimalarial activity in Plasmodium berghei infected mice (Mus musculus) after subcutaneous 320 mg/kg dose; procedure, shortened: as §1
[9] = tested on: Plasmodium berghei; assay: as §3; procedure, shortened: as §1; remark: listed apart in the source
[10] = tested on: Plasmodium berghei; assay: as §4; procedure, shortened: as §1; remark: listed apart in the source

| Structure (SMILES) | No. of cured mice [1] | Delta mean survival time [2] | Delta mean survival time [3] | Delta mean survival time [4] | Delta mean survival time [5] | No. of cured mice [6] | Delta mean survival time [7] | No. of cured mice [8] | No. of cured mice [9] | No. of cured mice [10] | Delta mean survival time ([3]; 640 mg/kg) |
| --- | --- | --- | --- | --- | --- | --- | --- | --- | --- | --- | --- |
| O=C1CC(c2ccc(C(F)(F)F)cc2)Cc2nc3ccc([N+](=O)[O-])cc3c(O)c21 (stereo not drawn) | 1 | 0.7 | 6.9 | 4.1 | 2.8 |  |  |  |  |  |  |
| O=C1CC(c2ccccc2Cl)Cc2c1c(=O)c1cc(Cl)ccc1n2O (stereo not drawn) | 4 | 1.7 | 9 | 4.6 | 4.5 | 1 |  |  |  |  |  |
| O=C1CC(c2ccc([N+](=O)[O-])cc2)Cc2nc3ccc(Cl)cc3c(O)c21 (stereo not drawn) | 2 |  | 13.3 | 0.8 | 4.6 |  |  |  |  |  |  |
| CC(C/N=C1\CC(c2cccc(C(F)(F)F)c2)Cc2c1c(=O)c1cc(Cl)ccc1n2O)N(C)C (stereo not drawn) | 5 | 4 |  | 11.9 | 8.6 | 2 | 9.2 | 5 | 1 |  |  |
| CN(C)CCC/N=C1/c2c([nH]c3ccc(Cl)cc3c2=O)CC(c2ccc(Cl)c(Cl)c2)C1c1ccccc1 (stereo not drawn) | 5 | 3.1 |  | 7.7 | 12.2 | 2 | 14.2 | 5 |  | 1 |  |
| CN(C)CCC/N=C1\CC(c2cccc(C(F)(F)F)c2)Cc2nc3ccc(Cl)cc3c(O)c21 (stereo not drawn) | 5 |  |  | 6.6 |  | 5 | 14.6 | 5 |  | 1 |  |
| CN(C)CCC/N=C1\CC(c2ccccc2C(F)(F)F)Cc2c1c(=O)c1cc(Cl)ccc1n2O (stereo not drawn) | 5 |  |  | 5.8 | 8 | 4 | 7.5 | 5 |  | 1 |  |
| CN(C)CCC/N=C1\CC(c2ccc(C3CCCCC3)cc2)Cc2nc3ccc(Cl)cc3c(O)c21 (stereo not drawn) | 3 | 2.8 | 9.6 | 7 | 10.3 | 2 | 7.2 | 5 |  |  |  |
| CCCCNCCC/N=C1\CC(c2ccc(Cl)c(Cl)c2)Cc2c1c(=O)c1cc(Cl)ccc1n2O (stereo not drawn) | 5 | 4.4 |  | 9.4 | 10.6 | 4 | 9.1 | 5 |  | 1 |  |
| CCN(CC/N=C1\CC(c2ccc(Cl)c(Cl)c2)Cc2c1c(=O)c1cc(Cl)ccc1n2O)CC(C)(C)O (stereo not drawn) |  | 6.3 |  | 8.2 |  | 5 | 8 | 5 |  | 4 |  |
| CCN(CC)CCC/N=C1\CC(c2ccc(Cl)c(Cl)c2)Cc2c1c(=O)c1cc(Cl)ccc1n2O (stereo not drawn) | 5 | 5.8 |  | 3.5 | 12.7 | 4 | 11.7 | 5 |  | 2 |  |
| NCC/N=C1\CC(c2ccc(Cl)cc2Cl)Cc2nc3ccc(Cl)cc3c(O)c21 (stereo not drawn) | 5 |  |  |  |  | 5 |  |  | 5 |  |  |
| O=C1CC(c2ccccc2C(F)(F)F)Cc2c1c(=O)c1cc(Cl)ccc1n2O (stereo not drawn) |  | 0.6 | 8.3 | 2.7 | 4.5 |  |  |  |  |  |  |
| Cc1ccc(C2CC(=O)c3c(n(O)c4ccc(Cl)cc4c3=O)C2)cc1 (stereo not drawn) |  | 0.8 | 6.9 | 0.6 | 3.1 |  | 2.8 |  |  |  |  |
| O=C1CC(c2ccc(C(F)(F)F)cc2)Cc2c1c(=O)c1c(Cl)c(Cl)ccc1n2O (stereo not drawn) | 2 | 4.5 |  | 7 | 7 | 2 | 7.8 | 3 |  |  | 9.8 and 7 |
| CC1C(=O)c2c(n(O)c3ccc(Cl)cc3c2=O)CC1c1ccc(C(F)(F)F)cc1 (stereo not drawn) | 5 | 5.2 |  | 7.8 |  | 5 | 14.1 | 5 |  | 2 |  |
| CC1C(=O)c2c(nc3ccc(Cl)cc3c2O)CC1c1ccc(C(F)(F)F)cc1 (stereo not drawn) | 4 | 3.9 | 8.8 | 5.7 | 12.8 | 2 | 7.5 | 5 |  |  |  |
| CCN(CC)CC/N=C1\CC(c2ccc(C(F)(F)F)cc2)Cc2nc3ccc(Cl)cc3c(O)c21 (stereo not drawn) | 5 |  |  | 17.6 |  | 5 |  |  | 3 |  |  |

| Structure (SMILES) | No. of cured mice [1] | Delta mean survival time [2] | Delta mean survival time [3] | Delta mean survival time [4] | Delta mean survival time [5] | No. of cured mice [6] | Delta mean survival time [7] | No. of cured mice [8] | No. of cured mice [9] | No. of cured mice [10] | Delta mean survival time ([3]; 640 mg/kg) |
| --- | --- | --- | --- | --- | --- | --- | --- | --- | --- | --- | --- |
| CC(C/N=C1\CC(c2ccc(C(F)(F)F)cc2)Cc2nc3ccc(Cl)cc3c(O)c21)N(C)C (stereo not drawn) | 5 |  |  |  |  | 5 |  |  | 5 |  |  |
| Cc1ccc(C2CC(=O)c3c(nc4ccc(Cl)cc4c3O)C2)cc1 (stereo not drawn) | 2 |  | 11.7 | 3.9 | 8.7 | 2 |  |  |  |  |  |
| O=C1CC(c2ccccc2Cl)Cc2nc3ccc(Cl)cc3c(O)c21 (stereo not drawn) | 1 | 1.5 | 9.6 | 2.7 | 0.4 | 1 | 5.5 |  |  |  |  |
| O=C1c2c(nc3ccc(Cl)cc3c2O)CCC1c1ccccc1 (stereo not drawn) |  |  | 0 | 0.2 | 0 |  | 0 |  |  |  |  |
| CN(C)CCC/N=C1\CC(C)(C)Cc2c1c(=O)c1cc(Cl)ccc1n2O |  |  | 2.8 | 0.2 | 0.4 |  |  |  |  |  |  |
| O=C1CC(c2ccncc2)Cc2nc3ccc(Cl)cc3c(O)c21 (stereo not drawn) |  |  | 2.2 | 0.2 | 0.8 |  |  |  |  |  |  |
| COc1ccccc1C1C/C(=N\CCCN(C)C)c2c(nc3ccc(Cl)cc3c2O)C1 (stereo not drawn) | 2 |  | 6.4 | 1.7 | 6.7 |  |  |  |  |  |  |
| CCCCNC(CC)C/N=C1\CC(c2cccc(C(F)(F)F)c2)Cc2c1c(=O)c1cc(Cl)ccc1n2O (stereo not drawn) | 5 | 5.6 |  | 6.8 |  | 5 | 10.9 | 5 |  | 1 |  |
| CN(C)CCC/N=C1\CC(c2ccncc2)Cc2c1c(=O)c1cc(Cl)ccc1n2O (stereo not drawn) |  |  | 1.4 | 0 | 0 |  |  |  |  |  |  |
| CCN(CCO)CCC/N=C1\CC(c2ccc(Cl)c(Cl)c2)Cc2c1c(=O)c1cc(Cl)ccc1n2O (stereo not drawn) | 5 |  |  | 8.6 | 10.1 | 3 | 9.6 | 5 |  | 1 |  |
| O=c1c2c(n(O)c3ccc(Cl)cc13)CC(c1ccc(Cl)c(Cl)c1)C/C2=N\CCCN(CCO)CCO (stereo not drawn) | 5 | 1.2 |  | 5.6 | 10.6 | 4 | 7.9 | 5 |  | 1 |  |
| CCCCCCn1c2c(c(=O)c3cc(Cl)ccc31)C(=O)CC(c1ccc(C(F)(F)F)cc1)C2 (stereo not drawn) |  |  | 0.1 | 0.1 | 0 |  |  |  |  |  |  |
| O=c1c2c(n(O)c3ccc(Cl)cc13)CC(c1cccc(C(F)(F)F)c1)C/C2=N\CCCN1CCCC1 (stereo not drawn) | 4 |  | 25.6 | 6.2 | 9.6 | 3 | 6 | 5 |  |  |  |
| CCCCn1c2c(c(=O)c3cc(Cl)ccc31)C(=O)CC(c1ccc(C(F)(F)F)cc1)C2 (stereo not drawn) |  |  | 0.4 | -0.2 | -0.2 |  |  |  |  |  |  |
| O=C1CC(c2ccncc2)Cc2c1c(=O)c1cc(Cl)ccc1n2O (stereo not drawn) |  |  | 2 | 0 | 0.2 |  |  |  |  |  |  |
| CCCCN(CCCC)CC/N=C1\CC(c2cccc(C(F)(F)F)c2)Cc2c1c(=O)c1cc(Cl)ccc1n2O (stereo not drawn) | 5 | 5.4 |  | 9.6 | 11.6 | 3 | 7 | 5 | 1 |  |  |
| COc1ccc(C2C/C(=N\CCCN(C)C)c3c(nc4ccc(Cl)cc4c3O)C2)cc1 (stereo not drawn) | 1 |  | 11.2 | 0.5 | 4.5 |  |  |  |  |  |  |
| O=C1CC2(CCCCC2)Cc2c1c(=O)c1cc(Cl)ccc1n2O |  |  | 0 | 0 | 0.2 |  |  |  |  |  |  |
